ChEMBL document CHEMBL4002589, “Tri- and Tetrasubstituted Pyridinylimidazoles as Covalent Inhibitors of c-Jun N-Terminal Kinase 3” (J Med Chem, 2017)
The source made the active and inactive calls. The rule behind the calls is not given here.

Columns and labels:
[1] = biological target: Casein kinase I isoform gamma-2 (Homo sapiens) (UniProt P78368); assay: Inhibition of CK1 gamma2 (unknown origin) assessed as residual activity at 1 uM relative to control
Procedure, shortened: (§1)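 Each inhibitor is tested at a single concentration, 1 µM or 0.5 µM depending on the compound. Results are reported as residual kinase activity.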

[2] = system: Mitogen-activated protein kinase 10 (Homo sapiens), P53779 [C154A]; assay: Covalent binding affinity to JNK3 C154A mutant (unknown origin) at 5 molar excess after 1 hr by LC-muESI-QTOF mass spectrometry
Chain of Mitogen-activated protein kinase 10 (Homo sapiens), P53779 [C154A] (P53779 whole entry C154A): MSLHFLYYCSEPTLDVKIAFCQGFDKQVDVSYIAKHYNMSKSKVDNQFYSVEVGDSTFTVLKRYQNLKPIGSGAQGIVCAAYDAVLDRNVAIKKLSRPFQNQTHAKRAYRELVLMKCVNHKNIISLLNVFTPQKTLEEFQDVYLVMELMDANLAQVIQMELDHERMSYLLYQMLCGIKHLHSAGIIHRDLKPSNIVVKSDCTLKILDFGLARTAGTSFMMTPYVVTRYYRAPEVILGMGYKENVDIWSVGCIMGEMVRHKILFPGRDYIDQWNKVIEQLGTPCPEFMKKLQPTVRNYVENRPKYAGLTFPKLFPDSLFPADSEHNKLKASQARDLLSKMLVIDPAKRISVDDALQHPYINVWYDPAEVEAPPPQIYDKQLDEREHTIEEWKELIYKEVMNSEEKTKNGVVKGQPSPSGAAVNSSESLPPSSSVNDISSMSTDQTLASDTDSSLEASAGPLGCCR
Procedure, shortened: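 Intact-protein mass spectrometry with a JNK3 mutant carrying Cys-154→Ala. Inhibitor is incubated with the protein. Unbound and reversibly bound ligand are removed by chromatography and by a high declustering potential before ionization. The protein is then analysed by LC-µESI-QTOF to look for a mass shift from a covalent adduct.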

[3] = biological target: T1, Serine/threonine-protein kinase Sgk1 (Homo sapiens) (UniProt O00141); assay: Inhibition of full length human GST-tagged SGK1 expressed in Sf9 cells assessed as residual activity at 1 uM relative to control; procedure, shortened: as §1
T1 sequence (whole entry): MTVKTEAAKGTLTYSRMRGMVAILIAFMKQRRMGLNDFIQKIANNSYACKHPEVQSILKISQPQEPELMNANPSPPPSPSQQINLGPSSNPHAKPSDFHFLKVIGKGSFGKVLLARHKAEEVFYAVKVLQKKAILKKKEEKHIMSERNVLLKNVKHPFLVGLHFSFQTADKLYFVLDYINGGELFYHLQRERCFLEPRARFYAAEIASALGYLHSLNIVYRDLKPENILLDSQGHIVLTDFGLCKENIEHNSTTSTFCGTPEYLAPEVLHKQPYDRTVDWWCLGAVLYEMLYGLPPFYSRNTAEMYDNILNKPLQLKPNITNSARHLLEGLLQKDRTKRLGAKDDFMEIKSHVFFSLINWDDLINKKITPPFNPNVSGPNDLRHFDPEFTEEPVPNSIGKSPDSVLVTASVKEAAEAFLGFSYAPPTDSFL

[4] = biological target: Mitogen-activated protein kinase kinase kinase 11 (Homo sapiens) (UniProt Q16584); assay: Inhibition of MAP3K11 (unknown origin) assessed as residual activity at 1 uM relative to control; procedure, shortened: as §1
Chain of Mitogen-activated protein kinase kinase kinase 11 (Homo sapiens) (Q16584 whole entry, looked up, canonical isoform): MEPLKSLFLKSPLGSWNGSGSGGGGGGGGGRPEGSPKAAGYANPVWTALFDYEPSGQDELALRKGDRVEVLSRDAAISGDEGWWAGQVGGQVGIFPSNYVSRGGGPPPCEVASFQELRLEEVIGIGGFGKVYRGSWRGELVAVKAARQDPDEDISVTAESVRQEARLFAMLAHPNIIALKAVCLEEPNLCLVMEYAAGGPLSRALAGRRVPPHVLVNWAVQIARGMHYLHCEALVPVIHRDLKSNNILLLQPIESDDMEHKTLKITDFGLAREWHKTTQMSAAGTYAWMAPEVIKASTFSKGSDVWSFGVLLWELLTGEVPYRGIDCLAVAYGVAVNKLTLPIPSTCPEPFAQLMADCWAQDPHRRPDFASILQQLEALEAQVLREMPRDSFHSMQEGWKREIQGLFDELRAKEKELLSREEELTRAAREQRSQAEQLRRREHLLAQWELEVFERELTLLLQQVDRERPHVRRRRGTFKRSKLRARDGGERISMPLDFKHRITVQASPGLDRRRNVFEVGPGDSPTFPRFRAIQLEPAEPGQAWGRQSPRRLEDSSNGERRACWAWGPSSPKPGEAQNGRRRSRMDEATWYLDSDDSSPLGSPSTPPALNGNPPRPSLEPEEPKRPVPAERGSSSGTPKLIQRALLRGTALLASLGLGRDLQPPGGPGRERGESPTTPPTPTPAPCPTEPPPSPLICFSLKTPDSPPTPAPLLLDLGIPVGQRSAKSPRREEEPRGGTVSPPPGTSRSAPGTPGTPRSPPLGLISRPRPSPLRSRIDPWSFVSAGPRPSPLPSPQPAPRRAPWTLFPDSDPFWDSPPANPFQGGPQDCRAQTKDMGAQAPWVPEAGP

[5] = biological target: Casein kinase I isoform delta (Homo sapiens) (UniProt P48730); assay: Inhibition of CK1 delta (unknown origin) assessed as residual activity at 1 uM relative to control; procedure, shortened: as §1
Chain of Casein kinase I isoform delta (Homo sapiens) (P48730 whole entry, looked up, canonical isoform): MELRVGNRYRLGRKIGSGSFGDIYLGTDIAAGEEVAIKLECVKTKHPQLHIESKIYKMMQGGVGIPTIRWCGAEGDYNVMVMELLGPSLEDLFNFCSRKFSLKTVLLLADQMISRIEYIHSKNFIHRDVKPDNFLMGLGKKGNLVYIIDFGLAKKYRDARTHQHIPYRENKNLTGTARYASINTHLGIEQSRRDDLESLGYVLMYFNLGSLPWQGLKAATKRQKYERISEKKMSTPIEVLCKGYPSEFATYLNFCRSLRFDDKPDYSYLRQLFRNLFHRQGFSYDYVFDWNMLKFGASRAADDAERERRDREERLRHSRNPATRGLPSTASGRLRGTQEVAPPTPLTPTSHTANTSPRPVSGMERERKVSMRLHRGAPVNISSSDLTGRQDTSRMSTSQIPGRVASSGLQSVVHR

[6] = biological target: Mitogen-activated protein kinase kinase kinase 20 (Homo sapiens) (UniProt Q9NYL2); assay: Inhibition of ZAK (unknown origin) assessed as residual activity at 1 uM relative to control; procedure, shortened: as §1
Chain of Mitogen-activated protein kinase kinase kinase 20 (Homo sapiens) (Q9NYL2 2-800 limits assumed): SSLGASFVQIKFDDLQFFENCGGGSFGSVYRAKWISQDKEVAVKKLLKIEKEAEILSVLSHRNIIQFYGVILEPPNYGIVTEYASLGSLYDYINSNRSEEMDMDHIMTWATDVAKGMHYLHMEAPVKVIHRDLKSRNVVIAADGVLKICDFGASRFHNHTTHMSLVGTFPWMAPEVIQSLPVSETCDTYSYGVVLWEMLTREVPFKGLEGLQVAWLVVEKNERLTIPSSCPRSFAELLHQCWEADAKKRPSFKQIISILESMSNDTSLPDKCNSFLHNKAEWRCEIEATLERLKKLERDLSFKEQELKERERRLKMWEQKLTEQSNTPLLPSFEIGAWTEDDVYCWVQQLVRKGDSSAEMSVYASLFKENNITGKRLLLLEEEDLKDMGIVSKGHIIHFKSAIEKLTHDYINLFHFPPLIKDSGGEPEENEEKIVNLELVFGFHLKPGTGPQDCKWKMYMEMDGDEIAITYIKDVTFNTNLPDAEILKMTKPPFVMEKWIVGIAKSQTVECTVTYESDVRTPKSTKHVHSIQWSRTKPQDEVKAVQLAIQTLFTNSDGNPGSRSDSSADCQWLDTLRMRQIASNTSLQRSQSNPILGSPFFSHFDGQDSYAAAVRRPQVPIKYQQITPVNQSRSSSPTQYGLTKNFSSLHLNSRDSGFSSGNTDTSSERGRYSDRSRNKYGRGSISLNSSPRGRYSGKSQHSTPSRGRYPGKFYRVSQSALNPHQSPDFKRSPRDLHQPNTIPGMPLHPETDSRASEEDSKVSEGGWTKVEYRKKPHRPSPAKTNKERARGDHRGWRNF

[7] = biological target: Mitogen-activated protein kinase kinase kinase 10 (Homo sapiens) (UniProt Q02779); assay: Inhibition of MAP3K10 (unknown origin) assessed as residual activity at 1 uM relative to control; procedure, shortened: as §1
Chain of Mitogen-activated protein kinase kinase kinase 10 (Homo sapiens) (Q02779 whole entry, looked up): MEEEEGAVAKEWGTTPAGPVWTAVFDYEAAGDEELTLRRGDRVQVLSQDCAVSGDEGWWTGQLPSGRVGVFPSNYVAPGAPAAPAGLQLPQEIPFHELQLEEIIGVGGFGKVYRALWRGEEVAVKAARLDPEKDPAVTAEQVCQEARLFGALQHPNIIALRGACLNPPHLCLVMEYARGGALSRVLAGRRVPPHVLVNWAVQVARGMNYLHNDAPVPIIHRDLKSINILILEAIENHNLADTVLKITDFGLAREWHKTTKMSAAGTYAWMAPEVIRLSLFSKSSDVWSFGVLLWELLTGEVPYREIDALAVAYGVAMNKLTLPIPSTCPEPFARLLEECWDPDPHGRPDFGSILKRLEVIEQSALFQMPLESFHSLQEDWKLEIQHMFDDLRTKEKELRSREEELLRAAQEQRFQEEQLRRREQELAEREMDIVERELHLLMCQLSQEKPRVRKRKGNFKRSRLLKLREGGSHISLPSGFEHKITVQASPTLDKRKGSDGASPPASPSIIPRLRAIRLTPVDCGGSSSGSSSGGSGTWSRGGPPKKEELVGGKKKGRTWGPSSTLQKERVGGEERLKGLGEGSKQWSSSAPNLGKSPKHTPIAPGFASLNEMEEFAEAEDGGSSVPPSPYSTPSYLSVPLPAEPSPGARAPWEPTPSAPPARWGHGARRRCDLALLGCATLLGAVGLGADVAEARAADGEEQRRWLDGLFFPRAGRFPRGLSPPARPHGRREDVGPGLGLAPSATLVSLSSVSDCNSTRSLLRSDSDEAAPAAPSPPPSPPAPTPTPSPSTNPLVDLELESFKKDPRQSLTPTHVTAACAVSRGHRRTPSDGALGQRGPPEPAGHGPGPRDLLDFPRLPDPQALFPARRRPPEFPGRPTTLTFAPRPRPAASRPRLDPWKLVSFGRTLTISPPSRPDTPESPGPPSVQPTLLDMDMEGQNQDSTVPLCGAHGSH

[8] = biological target: T2, Serine/threonine-protein kinase TAO2 (Homo sapiens) (UniProt Q9UL54); assay: Inhibition of TAOK2 (unknown origin) assessed as residual activity at 1 uM relative to control; procedure, shortened: as §1
T2 sequence (whole entry): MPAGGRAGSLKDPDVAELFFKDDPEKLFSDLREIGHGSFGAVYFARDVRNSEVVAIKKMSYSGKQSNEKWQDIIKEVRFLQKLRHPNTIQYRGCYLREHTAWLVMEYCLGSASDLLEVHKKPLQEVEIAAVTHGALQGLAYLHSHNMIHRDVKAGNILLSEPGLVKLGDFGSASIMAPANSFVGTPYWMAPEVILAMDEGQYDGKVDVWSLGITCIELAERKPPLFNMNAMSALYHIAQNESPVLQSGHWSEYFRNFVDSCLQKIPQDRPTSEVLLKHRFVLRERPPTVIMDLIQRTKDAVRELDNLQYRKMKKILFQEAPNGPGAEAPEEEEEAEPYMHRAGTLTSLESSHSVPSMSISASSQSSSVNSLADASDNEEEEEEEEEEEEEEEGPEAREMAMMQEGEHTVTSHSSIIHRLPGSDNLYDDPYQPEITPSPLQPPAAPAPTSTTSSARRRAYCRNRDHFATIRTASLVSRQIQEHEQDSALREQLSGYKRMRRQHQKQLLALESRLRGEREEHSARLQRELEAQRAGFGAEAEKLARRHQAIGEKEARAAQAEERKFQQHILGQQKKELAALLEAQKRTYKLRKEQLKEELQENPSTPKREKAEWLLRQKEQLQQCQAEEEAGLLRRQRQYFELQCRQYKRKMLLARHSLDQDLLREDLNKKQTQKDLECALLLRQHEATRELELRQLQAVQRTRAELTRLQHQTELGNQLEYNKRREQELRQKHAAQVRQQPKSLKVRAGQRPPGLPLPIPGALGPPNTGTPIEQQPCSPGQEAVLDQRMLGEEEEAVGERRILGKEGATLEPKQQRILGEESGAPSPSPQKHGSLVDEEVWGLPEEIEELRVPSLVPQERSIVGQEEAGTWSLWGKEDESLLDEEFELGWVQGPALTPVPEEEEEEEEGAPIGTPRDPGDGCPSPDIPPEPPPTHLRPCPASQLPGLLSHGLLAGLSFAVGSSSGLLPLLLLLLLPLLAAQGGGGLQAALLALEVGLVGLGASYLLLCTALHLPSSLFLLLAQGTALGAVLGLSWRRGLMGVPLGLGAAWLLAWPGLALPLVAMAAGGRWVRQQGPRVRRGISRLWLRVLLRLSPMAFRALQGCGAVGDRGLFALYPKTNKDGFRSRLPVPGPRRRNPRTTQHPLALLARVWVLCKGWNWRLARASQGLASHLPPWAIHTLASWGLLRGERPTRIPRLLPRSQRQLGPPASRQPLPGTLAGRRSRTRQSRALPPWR

[9] = biological target: Serine/threonine-protein kinase 16 (Homo sapiens) (UniProt O75716); assay: Inhibition of full length human GST-tagged TSF1 expressed in Sf9 cells assessed as residual activity at 1 uM relative to control; procedure, shortened: as §1
Chain of Serine/threonine-protein kinase 16 (Homo sapiens) (O75716 whole entry, the tested form may be a part): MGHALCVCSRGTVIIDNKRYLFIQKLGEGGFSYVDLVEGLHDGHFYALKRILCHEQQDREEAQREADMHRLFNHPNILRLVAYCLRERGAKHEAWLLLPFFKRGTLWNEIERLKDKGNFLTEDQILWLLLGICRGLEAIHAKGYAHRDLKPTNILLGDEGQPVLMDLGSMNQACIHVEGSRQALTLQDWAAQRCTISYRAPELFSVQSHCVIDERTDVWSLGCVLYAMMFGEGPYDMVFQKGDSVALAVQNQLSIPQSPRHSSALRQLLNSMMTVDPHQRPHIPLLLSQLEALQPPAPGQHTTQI

[10] = biological target: Mitogen-activated protein kinase 10 (Homo sapiens, UniProt P53779); assay: Inhibition of recombinant 6x-His-tagged JNK3 (39 to 402 residues) (unknown origin) expressed in Escherichia coli BL21(DE3) assessed as reduction in ATF2 phosphorylation measured after 50 mins by ELISA
Chain of Mitogen-activated protein kinase 10 (P53779 whole entry, the tested form may be a part): as the sequence (P53779 whole entry C154A) above, with A154C counted along it

[11] = biological target: Mitogen-activated protein kinase 14 (Homo sapiens, UniProt Q16539); assay: Inhibition of GST-His tagged human p38alpha expressed in Escherichia coli assessed as reduction in ATF2 phosphorylation measured after 60 mins by ELISA
Chain of Mitogen-activated protein kinase 14 (Q16539 whole entry): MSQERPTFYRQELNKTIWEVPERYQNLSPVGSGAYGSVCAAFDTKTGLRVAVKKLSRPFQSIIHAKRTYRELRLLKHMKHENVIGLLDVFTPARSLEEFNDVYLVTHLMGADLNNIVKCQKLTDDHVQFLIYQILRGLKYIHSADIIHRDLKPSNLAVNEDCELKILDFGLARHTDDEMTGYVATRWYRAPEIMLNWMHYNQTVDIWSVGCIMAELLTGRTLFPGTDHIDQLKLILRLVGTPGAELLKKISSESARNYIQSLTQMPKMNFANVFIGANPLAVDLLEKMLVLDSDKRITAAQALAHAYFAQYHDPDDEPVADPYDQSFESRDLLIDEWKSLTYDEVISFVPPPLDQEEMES
Procedure, shortened: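 ELISA kinase assays run in parallel for JNK3 and p38α, with 60 min incubation. IC50 values are the mean of three experiments.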

Chain of Casein kinase I isoform gamma-2 (Homo sapiens) (P78368 whole entry, looked up, canonical isoform): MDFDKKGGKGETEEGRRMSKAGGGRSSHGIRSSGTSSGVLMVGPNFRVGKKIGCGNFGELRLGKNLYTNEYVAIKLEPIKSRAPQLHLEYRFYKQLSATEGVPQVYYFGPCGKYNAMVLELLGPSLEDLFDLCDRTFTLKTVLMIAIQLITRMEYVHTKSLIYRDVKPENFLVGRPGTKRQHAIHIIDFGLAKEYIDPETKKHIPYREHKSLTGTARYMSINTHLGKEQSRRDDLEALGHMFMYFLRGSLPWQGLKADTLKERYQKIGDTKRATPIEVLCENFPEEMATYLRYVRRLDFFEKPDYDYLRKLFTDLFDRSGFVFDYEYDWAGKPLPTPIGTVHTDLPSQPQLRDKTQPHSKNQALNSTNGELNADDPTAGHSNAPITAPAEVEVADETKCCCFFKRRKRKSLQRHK

Activity [1]: 10 to 29%
Activity [3]: 10 to 29%
Activity [4]: 10 to 29%
Activity [5]: 10 to 29%
Activity [6]: 10 to 29%
Activity [7]: 10 to 29%
Activity [8]: 10 to 29%
Activity [9]: 10 to 29%
IC50 [10]: 2 nM
IC50 [11]: 1950 nM
SMILES: C=CC(=O)Nc1cccc(C(=O)Nc2ccc(Nc3cc(-c4[nH]c(SC)nc4C)ccn3)cc2)c1
Activity [2]: inactive
